Active and inactive are the calls of the source.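 How the source made its calls, unless noted: active means viability at or under a set limit in both replicates, limit being median viability minus 3 SD (cut at about 48% in these data, passing the limit was not always enough); inconclusive means at or under the limit in just one replicate; inactive means at or above the limit in both replicates.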
Key:
[1] = Her2 expression decrease, cell viability multiplex – SKBR3 breast tumor cells, AlphaScreen, ATP viability, primary screen (AID 461;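 active means Her2 level under about 52% in both replicate screens, with viability over 70% of control, limit read from the data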;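 on Her2 level: lower value means less Her2 protein in the cells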;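 on viability: percent of carrier control wells set as 100% viability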); conditions: SKBR3 Her2 protein level, 18-24 h, measured here: SKBR3 viability, ATP luminescence, at 10 µM
[2] = molecular target: Receptor tyrosine-protein kinase erbB-2 (Homo sapiens) (UniProt P04626); assay: as above; conditions: 18-24 h, at 10 µM, stronger effect = lower value
[3] = reduced viability of SK-BR-3 breast cancer cells – cell-based, 24 h, human, pilot screen (AID 572;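 active means viability at or below 10% of carrier control in both of two separate runs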;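 further: compound exposure lasted between 18 and 24 h rather than exactly 24 h; 100% = carrier-treated control wells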); conditions: SK-BR-3 viability, CellTiter-Glo luminescence, at 10 µM, stronger effect = lower value
[4] = HUVEC growth inhibition – cell-based, human, primary screen (AID 575;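 active means viability at or below 30% in both replicate assays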;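 further: 100% = median of untreated cell wells with 0.1% DMSO on each plate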); conditions: HUVEC proliferation, CellTiter-Glo luminescence, 72 h; at 10 µM; stronger effect = lower value
Procedure, shortened: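 material = primary HUVEC, no more than 12 passages | input = 1250 cells per well | controls = vehicle and MePR control wells | measured by = CTG luminescence | times = 72 h compound incubation | format = collagen-coated 384-well format | read-out = % viability vs DMSO wells | doses = single 10 µM dose, 0.1% DMSO, from 5x medium stock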

[5] = H69AR cell proliferation blockers – human, duplicate replicates, primary screen (AID 580); conditions: H69AR lung tumor cells viability, ATP luminescence, 72 h; at 10 µM; stronger effect = lower value;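 further: 100% = mean luminescence of untreated wells and 0% = no signal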
[6] = MRP1 drug-resistance reversers in H69AR cells – cell-based, doxorubicin co-treatment, pilot screen (AID 601;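 active means viability loss from added drug above about 55%, and viability with drug at most 40%, in both replicates, limit read from the data, passing the limit was not always enough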); conditions: CellTiter-Glo, 72 h, at 10 µM; for differential viability (reversal): stronger effect = higher value
[7] = yeast transport mutant growth inhibition pilot in 384-well plates, post-Golgi transport modulator project (AID 636; in the data active means inhibition above about 31%); conditions: absorbance 615 nm, about 18 h, stronger effect = higher value
[8] = growth suppression of yeast trafficking mutant, preliminary HTS, modulators of trafficking downstream of Golgi apparatus project, 1536-format plate, OD 615 nm (AID 637; in the data active means inhibition above about 30%); conditions: yeast transport mutant growth, absorbance 615 nm, 18 h; stronger effect = higher value
[9] = H69AR cells + 2 uM doxorubicin, measured here: viability with 2 uM doxorubicin, stronger effect = lower value
[10] = H69AR cells, compound alone cytotoxicity

Receptor tyrosine-protein kinase erbB-2 (Homo sapiens), sequence (P04626 whole entry, looked up): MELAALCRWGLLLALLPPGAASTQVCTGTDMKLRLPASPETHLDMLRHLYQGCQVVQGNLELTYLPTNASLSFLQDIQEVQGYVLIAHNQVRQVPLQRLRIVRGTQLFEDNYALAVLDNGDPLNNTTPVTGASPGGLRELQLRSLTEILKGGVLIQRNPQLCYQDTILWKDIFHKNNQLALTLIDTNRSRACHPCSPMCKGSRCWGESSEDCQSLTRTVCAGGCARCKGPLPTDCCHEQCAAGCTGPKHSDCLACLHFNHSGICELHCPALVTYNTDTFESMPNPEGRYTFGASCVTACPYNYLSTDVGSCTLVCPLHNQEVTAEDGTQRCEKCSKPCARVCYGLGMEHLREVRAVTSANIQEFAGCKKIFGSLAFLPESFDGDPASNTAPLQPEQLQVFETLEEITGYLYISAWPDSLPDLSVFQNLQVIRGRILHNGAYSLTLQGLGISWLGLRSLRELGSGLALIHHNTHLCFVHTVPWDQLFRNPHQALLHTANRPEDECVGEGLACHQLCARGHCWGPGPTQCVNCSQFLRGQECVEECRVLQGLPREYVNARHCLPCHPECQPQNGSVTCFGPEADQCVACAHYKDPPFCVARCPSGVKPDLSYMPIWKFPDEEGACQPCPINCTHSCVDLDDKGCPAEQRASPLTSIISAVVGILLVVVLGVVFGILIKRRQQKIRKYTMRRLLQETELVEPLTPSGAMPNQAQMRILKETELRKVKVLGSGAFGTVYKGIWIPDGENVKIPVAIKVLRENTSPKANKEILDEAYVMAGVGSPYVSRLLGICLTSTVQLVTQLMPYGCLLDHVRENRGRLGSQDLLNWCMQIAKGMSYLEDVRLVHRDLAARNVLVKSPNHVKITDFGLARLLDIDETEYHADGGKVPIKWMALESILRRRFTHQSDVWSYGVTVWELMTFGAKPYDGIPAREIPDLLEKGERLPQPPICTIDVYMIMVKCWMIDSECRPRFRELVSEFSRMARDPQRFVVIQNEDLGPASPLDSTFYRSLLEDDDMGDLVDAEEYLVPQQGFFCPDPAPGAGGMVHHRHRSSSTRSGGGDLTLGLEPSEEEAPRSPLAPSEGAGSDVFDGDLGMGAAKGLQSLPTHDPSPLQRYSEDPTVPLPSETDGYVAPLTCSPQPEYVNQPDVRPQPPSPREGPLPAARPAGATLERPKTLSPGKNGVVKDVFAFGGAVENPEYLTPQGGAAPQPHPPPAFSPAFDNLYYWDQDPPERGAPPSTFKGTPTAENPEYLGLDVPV

SMILES	viability [1]	Her2 level [2]	viability [3]	viability [4]	viability [5]	differential viability (reversal) ([6]; H69AR cells + 2 uM doxorubicin)	viability [6, 9]	viability [6, 10]	inhibition [7]	inhibition [8]
COc1cccc(OC)c1OCCNCCO	126%	98% (inactive)	126% (inactive)	85.7% (inactive)	96% (inactive)	11.2% (inactive)	84.8%	96%	-1.82% (inactive)	0.33% (inactive)
CCc1nc2sc3c(c2c(=O)o1)CCCC3	102%	81% (inactive)	102% (inactive)	82.1% (inactive)	96.3% (inactive)	-0.255% (inactive)	96.6%	96.3%	-7.5% (inactive)	-9.84% (inactive)
CCCC1CC(C)(C(=O)Cn2[nH]c(=O)ccc2=O)OC1=O (stereo not given)	84%	95.5% (inactive)	84% (inactive)	105% (inactive)	91.8% (inactive)	-3.6% (inactive)	95.4%	91.8%	-4% (inactive)	5.08% (inactive)
O=C(NCC1CCCO1)c1ccccc1-c1nc(-c2ccc(Cl)cc2)no1 (stereo not given)	78.5%	87.5% (inactive)	78.5% (inactive)	76% (inactive)	95.1% (inactive)	6.99% (inactive)	88.1%	95.1%	-5.68% (inactive)	1.8% (inactive)
N#Cc1c(NC(NC(=O)c2ccco2)C(=O)c2ccccc2)sc2c1CCCC2 (stereo not given)	86.5%	73.5% (inactive)	86.5% (inactive)	70.7% (inactive)	86.4% (inactive)	-6.42% (inactive)	92.8%	86.4%	80.4% (active)	18% (inactive)
CCOc1ccc(NC(=O)CN(C)CC(=O)NC2CCCc3ccccc32)cc1OCC (stereo not given)	83%	88.5% (inactive)	83% (inactive)	100% (inactive)	89.9% (inactive)	-7.38% (inactive)	97.3%	89.9%	-0.38% (inactive)	0.33% (inactive)
CCOC(=O)C1CCCN(C(=O)c2cc3c(=O)n4cccc(C)c4nc3n2C)C1 (stereo not given)	106%	77% (inactive)	106% (inactive)	108% (inactive)	94.3% (inactive)	5.81% (inactive)	88.4%	94.3%	-7.3% (inactive)	2.7% (inactive)
CC(=O)OCC1OC(c2ccccc2)C(OC(C)=O)C(OC(C)=O)C1OC(C)=O (stereo not given)	90%	94.5% (inactive)	90% (inactive)	108% (inactive)	98.8% (inactive)	-1.94% (inactive)	101%	98.8%	-3.21% (inactive)	-3.83% (inactive)
O=C(/C=C1\NC2(CCCC2)Cc2ccccc21)N1CCOCC1	101%	85% (inactive)	101% (inactive)	98.2% (inactive)	102% (inactive)	17.3% (inactive)	85%	102%	-7.12% (inactive)	-3.49% (inactive)
Cc1ccc(C)c(-c2nc3cc(N)ccc3o2)c1	78.5%	106% (inactive)	78.5% (inactive)	46.6% (inactive)	102% (inactive)	8.46% (inactive)	93.8%	102%	-1.18% (inactive)	-6.03% (inactive)
CCn1c(SCC(=O)NCc2ccco2)nc2c(c1=O)SC(C)C2 (stereo not given)	95%	91% (inactive)	95% (inactive)	103% (inactive)	91.3% (inactive)	-0.41% (inactive)	91.7%	91.3%	-4.4% (inactive)	-0.98% (inactive)
C/C(N)=C(/C#N)C(=O)COC(=O)CCSc1ccccc1	97.5%	89% (inactive)	97.5% (inactive)	84.4% (inactive)	101% (inactive)	-0.045% (inactive)	101%	101%	-0.13% (inactive)	4.59% (inactive)
COc1ccc2cc(C(c3nnnn3C3CCCCC3)N3CCCCCC3)c3nnnn3c2c1 (stereo not given)	94%	72.5% (inactive)	94% (inactive)	81.6% (inactive)	64.3% (inactive)	-2.87% (inactive)	67.2%	64.3%	-4.8% (inactive)	-2.86% (inactive)
CCOC(=O)CSc1nc2cc(C(=O)NCc3ccco3)ccc2c(=O)n1C1CCCCC1	112%	83.5% (inactive)	112% (inactive)	91.7% (inactive)	89.8% (inactive)	2.55% (inactive)	87.3%	89.8%	-4.53% (inactive)	0.33% (inactive)
O=C(CSc1ncnc2ccccc12)NCCCO	104%	80% (inactive)	104% (inactive)	103% (inactive)	103% (inactive)	12.2% (inactive)	91.1%	103%	-0.65% (inactive)	4.92% (inactive)
Cn1c(SCCN2CCCCC2)nnc1-c1ccccc1Br	94.5%	95.5% (inactive)	94.5% (inactive)	105% (inactive)	105% (inactive)	9.74% (inactive)	95.3%	105%	-4.4% (inactive)	5.48% (inactive)
Cc1cc(C)n(-c2nc3c(c(=O)n(Cc4ccc(Cl)c(Cl)c4)c(=O)n3C)n2C)n1	103%	99% (inactive)	103% (inactive)	93% (inactive)	95.6% (inactive)	5.92% (inactive)	89.6%	95.6%	-1.69% (inactive)	-3.65% (inactive)
CC(C)COc1nc2ccccc2nc1C(C#N)C(=O)NC1CCCCC1 (stereo not given)	99%	105% (inactive)	99% (inactive)	80% (inactive)	84.9% (inactive)	-20.3% (inactive)	105%	84.9%	-4.67% (inactive)	31% (active)
COC(=O)c1[nH]c2cc(OC)ccc2c1NC(=O)CCN1CCCCC1	85%	114% (inactive)	85% (inactive)	116% (inactive)	98.2% (inactive)	2.35% (inactive)	95.8%	98.2%	-1.97% (inactive)	-4.43% (inactive)
COc1cccc(/C=N/n2c(C)nc3ccccc32)c1OC	91%	93.5% (inactive)	91% (inactive)	52.1% (inactive)	91.9% (inactive)	3.66% (inactive)	88.3%	91.9%	-2.4% (inactive)	-6.35% (inactive)
